From ChEMBL document CHEMBL2203189, “Synthesis and pharmacology of 1-alkyl-3-(1-naphthoyl)indoles: steric and electronic effects of 4- and 8-halogenated naphthoyl substituents” (Bioorg Med Chem, 2012)
Activity calls are given as the source filed them.

Assays:
[1] = molecular target: T1, Cannabinoid receptor 1 (Homo sapiens, UniProt P21554); assay: Displacement of [3H]CP55940 from human CB1 receptor expressed in HEK293 cells after 1 hr by liquid scintillation spectrophotometry; type: cell-based
Summary of the method: (§1)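 Membranes (50 µg) from HEK-293 cells stably expressing human CB1, cultured in DMEM/10% FBS. Incubated with 0.5 nM [3H]CP55,940 and test compound at 1 nM–10 µM in buffer with BSA (5 mg/mL), 1 h at 30 °C. Nonspecific binding defined with excess unlabelled CP55,940. Filtered through GF/B, then scintillation counting.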

[2] = molecular target: Cannabinoid receptor 2 (Homo sapiens, UniProt P34972); assay: Displacement of [3H]CP55940 from human CB2 receptor expressed in CHO cells after 1 hr by liquid scintillation spectrophotometry; type: cell-based
Summary of the method: as §1, with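 “CHO” for “HEK-293”, “CB2,” for “CB1,”, “fetal calf serum.” for “FBS.”, “µM” for “µM in buffer”, “GF/B filtration,” for “Filtered through GF/B,”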

[3] = organism: Homo sapiens; assay: Selectivity ratio of Ki for human CB1 receptor to Ki for human CB2 receptor
[4] = tested on: Mus musculus; assay: Locomotor activity in Harlan ICR mouse assessed as inhibition of activity level at 6.2 umol/kg, iv from 5 to 15 mins by spontaneous locomotor activity test relative to vehicle treated control; type: functional, organism-based
Summary of the method: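 Spontaneous activity in male ICR mice (18–25 g) after one iv tail-vein probe dose in 1:1:18 emulphor–ethanol–saline. Photocell beam interruptions (16 beams per chamber) recorded over 10 min, 5–15 min after dosing. Reported as % inhibition relative to the vehicle group. n = 6 per dose.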

[5] = tested on: Mus musculus; assay: Locomotor activity in iv dosed Harlan ICR mouse from 5 to 15 mins by spontaneous locomotor activity test; type: functional
[6] = tested on: Mus musculus; assay: Antinociceptive activity in iv dosed Harlan ICR mouse assessed as latency to heat-induced tail flicking at 20 mins; type: functional
Summary of the method: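 Male ICR mice, 18–25 g, n = 6 per dose. Multiple doses iv by tail vein in emulphor–ethanol–saline 1:1:18. Tail-flick latency at 20 min, 10 s cutoff, expressed as %MPE.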

[7] = tested on: Mus musculus; assay: Hypothermic activity in iv dosed Harlan ICR mouse assessed as change in rectal temperature at 30 mins; type: functional; conditions: 0.5 h
[8] = tested on: Mus musculus; assay: Induction of catalepsy in iv dosed Harlan ICR mouse at 40 mins measured for 5 mins by ring immobility test; type: functional
[9] = molecular target: T1, Cannabinoid receptor 1; assay: Activation of human CB1 receptor expressed in HEK293 cells assessed as [35S]GTPgamma binding after 90 mins by liquid scintillation spectrophotometry relative to CP55940; type: functional, cell-based
Summary of the method: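 Membranes from HEK-293 cells stably expressing human CB1, pelleted at 50,000g and taken up in Tris-HCl pH 7.4 with MgCl2, EGTA and NaCl. 10 µg protein with BSA, 20 µM GDP, 0.1 nM [35S]GTPγS and graded test concentrations, 90 min at 30 °C. 2 µM CP55,940 run as internal standard; basal without agonist, nonspecific with 10 µM GTPγS. Filtration, then scintillation counting.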

[10] = tested on: Mus musculus; assay: Locomotor activity in Harlan ICR mouse at 30 mg/kg, iv from 5 to 15 mins by spontaneous locomotor activity test in the presence of rimonabant; type: functional, organism-based; parameters: dose 30 mg/kg
[11] = tested on: Mus musculus; assay: Antinociceptive activity in Harlan ICR mouse assessed as latency to heat-induced tail flicking at 30 mg/kg, iv at 20 mins in the presence of rimonabant; type: functional, organism-based; parameters: dose 30 mg/kg
[12] = tested on: Mus musculus; assay: Hypothermic activity in Harlan ICR mouse assessed as change in rectal temperature at 30 mg/kg, iv at 30 mins in the presence of rimonabant; type: functional, organism-based; parameters: dose 30 mg/kg
[13] = tested on: Mus musculus; assay: Induction of catalepsy in Harlan ICR mouse at 30 mg/kg, iv 40 mins measured for 5 mins by ring immobility test in the presence of rimonabant; type: functional, organism-based; parameters: dose 30 mg/kg
[14] = organism: Mus musculus; assay: Induction of catalepsy in mouse by ring immobility test; type: functional
[15] = tested on: Mus musculus; assay: Locomotor activity in Harlan ICR mouse assessed as inhibition of activity level at 74 umol/kg, iv from 5 to 15 mins by spontaneous locomotor activity test relative to vehicle treated control; type: functional
Summary of the method: (§2)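 Male ICR mice, n = 6 per dose, single probe dose iv in emulphor–ethanol–saline 1:1:18. Photocell beam interruptions recorded over 10 min, at 5–15 min after dosing. Result given as % inhibition relative to the vehicle group.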

[16] = tested on: Mus musculus; assay: Hypothermic activity in Harlan ICR mouse assessed as change in rectal temperature at 74 umol/kg, iv at 30 mins; type: functional
Summary of the method: (§3)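 Male ICR mice, n = 6 per dose. Single probe dose iv in emulphor–ethanol–saline 1:1:18. Rectal temperature taken with a thermistor probe at 25 mm depth before dosing and at 30 min. Result given as change from pre-injection value (°C).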

[17] = tested on: Mus musculus; assay: Antinociceptive activity in Harlan ICR mouse assessed as latency to heat-induced tail flicking at 74 umol/kg, iv at 20 mins relative to control; type: functional
[18] = tested on: Mus musculus; assay: Locomotor activity in Harlan ICR mouse assessed as inhibition of activity level at 83 umol/kg, iv from 5 to 15 mins by spontaneous locomotor activity test relative to vehicle treated control; type: functional; summary of the method: as §2
[19] = tested on: Mus musculus; assay: Antinociceptive activity in Harlan ICR mouse assessed as latency to heat-induced tail flicking at 83 umol/kg, iv at 20 mins relative to control; type: functional
[20] = tested on: Mus musculus; assay: Hypothermic activity in Harlan ICR mouse assessed as change in rectal temperature at 83 umol/kg, iv at 30 mins; type: functional; summary of the method: as §3
[21] = tested on: Mus musculus; assay: Induction of catalepsy in Harlan ICR mouse at 83 umol/kg, iv at 40 mins measured for 5 mins by ring immobility test; type: functional
Summary of the method: (§4)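 Male ICR mice given a single iv probe dose in emulphor–ethanol–saline 1:1:18. At 40 min placed on a 5.5 cm ring raised 16 cm and observed for 5 min by blinded raters. Up to 5 escapes allowed; mice escaping before 2.5 min excluded. Immobility index = time motionless / 300 s × 100.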

[22] = tested on: Mus musculus; assay: Locomotor activity in Harlan ICR mouse assessed as inhibition of activity level at 66 umol/kg, iv from 5 to 15 mins by spontaneous locomotor activity test relative to vehicle treated control; type: functional; summary of the method: as §2
[23] = tested on: Mus musculus; assay: Locomotor activity in Harlan ICR mouse assessed as inhibition of activity level at 77 umol/kg, iv from 5 to 15 mins by spontaneous locomotor activity test relative to vehicle treated control; type: functional; summary of the method: as §2
[24] = tested on: Mus musculus; assay: Antinociceptive activity in Harlan ICR mouse assessed as latency to heat-induced tail flicking at 77 umol/kg, iv at 20 mins relative to control; type: functional
[25] = tested on: Mus musculus; assay: Hypothermic activity in Harlan ICR mouse assessed as change in rectal temperature at 77 umol/kg, iv at 30 mins; type: functional; summary of the method: as §3
[26] = tested on: Mus musculus; assay: Induction of catalepsy in Harlan ICR mouse at 77 umol/kg, iv at 40 mins measured for 5 mins by ring immobility test; type: functional; summary of the method: as §4

Chain of Cannabinoid receptor 2 (P34972 whole entry): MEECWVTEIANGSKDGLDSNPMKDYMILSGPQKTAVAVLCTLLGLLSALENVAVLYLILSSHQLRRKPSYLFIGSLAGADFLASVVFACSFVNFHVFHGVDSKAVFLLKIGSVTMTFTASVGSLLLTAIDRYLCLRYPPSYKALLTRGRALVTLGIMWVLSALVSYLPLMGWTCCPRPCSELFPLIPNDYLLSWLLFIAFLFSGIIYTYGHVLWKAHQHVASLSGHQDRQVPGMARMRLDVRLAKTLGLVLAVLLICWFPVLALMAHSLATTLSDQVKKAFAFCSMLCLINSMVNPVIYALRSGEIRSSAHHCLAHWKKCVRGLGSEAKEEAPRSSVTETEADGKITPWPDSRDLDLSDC
T1 sequence (P21554 whole entry): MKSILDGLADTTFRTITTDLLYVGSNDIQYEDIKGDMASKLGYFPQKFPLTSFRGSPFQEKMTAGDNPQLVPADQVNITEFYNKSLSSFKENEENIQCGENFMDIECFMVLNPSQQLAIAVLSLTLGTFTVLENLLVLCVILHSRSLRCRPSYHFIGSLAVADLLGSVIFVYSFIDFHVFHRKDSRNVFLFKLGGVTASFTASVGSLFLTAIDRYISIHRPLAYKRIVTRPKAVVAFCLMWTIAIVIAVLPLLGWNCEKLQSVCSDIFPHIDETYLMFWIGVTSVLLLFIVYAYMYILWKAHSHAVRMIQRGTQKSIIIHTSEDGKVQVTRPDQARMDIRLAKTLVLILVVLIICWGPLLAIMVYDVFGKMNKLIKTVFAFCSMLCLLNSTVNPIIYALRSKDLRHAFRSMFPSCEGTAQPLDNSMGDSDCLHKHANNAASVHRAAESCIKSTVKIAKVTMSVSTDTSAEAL

Row | SMILES | Ki [1] | Ki [2] | Ratio Ki [3] | ED50 [5] | ED50 [6] | ED50 [7] | further results
1 | CCCCCn1c(C)c(C(=O)c2cccc3cccc(I)c23)c2ccccc21 | 0.522 µM | 0.013 µM | 40 |  |  |  | inhibition [4]: inactive
2 | CCCCCn1cc(C(=O)c2cccc3cccc(Br)c23)c2ccccc21 | 0.021 µM | 0.0054 µM | 4 | 1.4 µmol/kg | 1.8 µmol/kg | 2.4 µmol/kg | ED50 [8]: 3.7 µmol/kg
3 | CCCn1c(C)c(C(=O)c2ccc(F)c3ccccc23)c2ccccc21 | 0.53 µM | 0.038 µM | 14 | 9.6 µmol/kg | 11.9 µmol/kg | 30.1 µmol/kg | ED50 [8]: 23.2 µmol/kg; Emax [9]: 59%; Activity [10]: inactive; Activity [11]: inactive; Activity [12]: inactive; Activity [13]: inactive
4 | CCCn1c(C)c(C(=O)c2cccc3ccccc23)c2ccccc21 |  |  |  | 18.7 µmol/kg | 84.7 µmol/kg | 99.1 µmol/kg | ED50 [14]: 87.2 µmol/kg
5 | CCCn1c(C)c(C(=O)c2cccc3cccc(Br)c23)c2ccccc21 | > 10 µM | 0.278 µM | > 36 |  |  |  | inhibition in vivo at 74 µmol/kg [15]: 49%; Activity [16]: -2.3%; Activity [17]: 72%
6 | CCCCCn1cc(C(=O)c2cccc3ccccc23)c2ccccc21 |  |  | 3.2 | 0.44 µmol/kg | 0.09 µmol/kg | 1.7 µmol/kg | ED50 [14]: 3 µmol/kg
7 | CCCn1c(C)c(C(=O)c2cccc3cccc(Cl)c23)c2ccccc21 | > 10 µM | 0.174 µM | > 57 |  |  |  | inhibition in vivo at 83 µmol/kg [18]: 70%; Activity [19]: 42%; Activity [20]: -2.3%; Activity [21]: 15%
8 | CCCn1c(C)c(C(=O)c2cccc3cccc(I)c23)c2ccccc21 | 4.29 µM | 0.536 µM | 8 |  |  |  | inhibition [22]: inactive
9 | CCCCCn1cc(C(=O)c2ccc(F)c3ccccc23)c2ccccc21 | 0.0072 µM | 0.0032 µM | 2 | < 0.08 µmol/kg | 0.14 µmol/kg | < 0.08 µmol/kg | ED50 [8]: 0.58 µmol/kg
10 | CCCn1cc(C(=O)c2cccc3cccc(Br)c23)c2ccccc21 | > 10 µM | 0.192 µM | > 52 |  |  |  | inhibition in vivo at 77 µmol/kg [23]: 76%; Activity [24]: 9%; Activity [25]: -2%; Activity [26]: 5%
11 | CCCCCn1c(C)c(C(=O)c2cccc3cccc(Cl)c23)c2ccccc21 | 0.116 µM | 0.019 µM | 6.1 |  |  |  | inhibition in vivo at 77 µmol/kg [23]: 84%; Activity [24]: 100%; Activity [25]: -5.5%; Activity [26]: 86%
12 | CCCn1cc(C(=O)c2ccc(Cl)c3ccccc23)c2ccccc21 | 0.093 µM | 0.044 µM | 2 |  |  |  | 
13 | CCCn1c(C)c(C(=O)c2ccc(Br)c3ccccc23)c2ccccc21 | 0.373 µM | 0.031 µM | 12 |  |  |  | inhibition in vivo at 74 µmol/kg [15]: 80%; Activity [16]: -5%; Activity [17]: 96%
